Assays:
dopamine D2/D3 receptors = experiment: Multiple-injection; type: in vivo, rhesus monkey (Macaca mulatta)
Multiple-injection = type: in vivo, rhesus monkey (Macaca mulatta)
Summary of the method: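 Three labeled/unlabeled radioligand injections were given i.v. in 0.9% NaCl within a session under 3 hours, with no decay correction. The model used K1, k2, fNDkon, koff and Bmax shared across injections, with molar arterial parent plasma as input and a blood-volume term. Levenberg–Marquardt fitting was run per ROI and across regions. Cerebellum was fitted as 1CM [K1,k2] or 2CM [K1,k2,Bmax] with fNDkon and koff fixed from other regions.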

[1] = baboon, MI experiments; ref Delforge et al, 1999; cited from earlier work
[2] = averaged across all brain regions

Row | K1, mean (Multiple-injection; [2]) [mL/cm^3/min] | k2, tissue-to-plasma efflux constant, mean (Multiple-injection; [2]) [min⁻¹] | ND distribution volume (VND = K1/k2) (Multiple-injection; from mean K1 and k2) [mL/cm^3] | SMILES | Estimated maximum receptor occupancy, injection 1 (dopamine D2/D3 receptors; experiment M1a, m1 2.0 nmol) [%] | Estimated maximum receptor occupancy, injection 2 (dopamine D2/D3 receptors; experiment M1a, m2 13.1 nmol) [%] | Estimated maximum receptor occupancy, injection 3 (dopamine D2/D3 receptors; experiment M1a, m3 100 nmol) [%] | Estimated maximum receptor occupancy, injection 1 (dopamine D2/D3 receptors; experiment M2a, m1 0.7 nmol) [%] | Estimated maximum receptor occupancy, injection 2 (dopamine D2/D3 receptors; experiment M2a, m2 10.6 nmol) [%] | VND [1] [mL/cm^3]
1 | 0.48 ± 0.15 | 0.54 ± 0.10 | 0.9 | C=CCN1CCC[C@H]1CNC(=O)c1cc(CCCF)cc(OC)c1OC [^18F-fallypride, (S)-N-[(1-allyl-2-pyrrolidinyl)methyl]-5 (3-[18F]fluoropropyl) 2,3-dimethoxybenzamide] | 13 | 64 | 98 | 12 | 77 | –
2 | – | – | – | CCN1CCCC1CNC(=O)c1cc([76Br])cc(OC)c1OC (stereo not drawn) [^76Br-FLB457] | – | – | – | – | – | 0.35
